Experimental data: ChEMBL document CHEMBL5096186, “Design, Synthesis, and Biological Evaluation of Novel Pyrimido[4,5-b]indole Derivatives Against Gram-Negative Multidrug-Resistant Pathogens” (J Med Chem, 2021)
≈ marks a conversion by molar mass, not a printed value.

How the values were obtained:
[1] = system: Staphylococcus epidermidis; assay: Antibacterial activity against methicillin-sensitive Staphylococcus epidermidis strains 15 1 to 4 assessed as reduction in bacterial growth incubated for 18 to 20 hrs by CLSI based microdilution method; type: functional; settings: time 18-20 hrs
Summary of the method: (§1)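 Broth microdilution per CLSI. Compounds dissolved in DMSO (levofloxacin and meropenem in water) as 64 μg/mL stock, then serial twofold dilutions in broth giving 64 to 0.008 μg/mL. […] Clinical isolates tested as several strains per group; racemic GP-1 served as positive control; values given as MIC ranges.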

Staphylococcus aureus [2] = assay: Antibacterial activity against methicillin-sensitive Staphylococcus aureus strains 15 1 to 4 assessed as reduction in bacterial growth incubated for 18 to 20 hrs by CLSI based microdilution method; type: functional; settings: time 18-20 hrs; summary of the method: as §1
Escherichia coli [3] = assay: Antibacterial activity against ESBL-producing Escherichia coli ATCC 35218 strains 15 1 to 3 assessed as reduction in bacterial growth incubated for 18 to 20 hrs by CLSI based microdilution method; type: functional; settings: time 18-20 hrs
Summary of the method: (§2)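 CLSI broth microdilution. Compounds in DMSO (levofloxacin and meropenem in water), serial twofold dilutions in broth, 64 to 0.008 μg/mL. […] Results reported as MIC ranges across strains.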

Pseudomonas aeruginosa [4] = assay: Antibacterial activity against multidrug resistant Pseudomonas aeruginosa strains 15 1 to 3 assessed as reduction in bacterial growth incubated for 18 to 20 hrs by CLSI based microdilution method; type: functional; settings: time 18-20 hrs; summary of the method: as §1
[5] = system: Staphylococcus epidermidis; assay: Antibacterial activity against methicillin-resistant Staphylococcus epidermidis strains 15 1 to 4 assessed as reduction in bacterial growth incubated for 18 to 20 hrs by CLSI based microdilution method; type: functional; settings: time 18-20 hrs; summary of the method: as §1
Staphylococcus aureus [6] = assay: Antibacterial activity against methicillin-resistant Staphylococcus aureus strains 15 1 to 4 assessed as reduction in bacterial growth incubated for 18 to 20 hrs by CLSI based microdilution method; type: functional; settings: time 18-20 hrs; summary of the method: as §1
Escherichia coli [7] = assay: Antibacterial activity against Escherichia coli ATCC 35218 strains 15 1 to 3 assessed as reduction in bacterial growth incubated for 18 to 20 hrs by CLSI based microdilution method; type: functional; settings: time 18-20 hrs; summary of the method: as §2
Pseudomonas aeruginosa [8] = assay: Antibacterial activity against IMP4-producing multidrug resistant Pseudomonas aeruginosa assessed as reduction in bacterial growth incubated for 18 to 20 hrs by CLSI based microdilution method; type: functional; settings: time 18-20 hrs; summary of the method: as §1
Klebsiella pneumoniae [9] = assay: Antibacterial activity agains wild type Klebsiella pneumoniae ATCC BAA-1705 assessed as reduction in bacterial growth incubated for 18 to 20 hrs by CLSI based microdilution method; type: functional; settings: time 18-20 hrs; summary of the method: as §2
Escherichia coli [10] = assay: Antibacterial activity against ESBL-producing multidrug resistant Escherichia coli assessed as reduction in bacterial growth incubated for 18 to 20 hrs by CLSI based microdilution method; type: functional; settings: time 18-20 hrs; summary of the method: as §1
Acinetobacter baumannii [11] = assay: Antibacterial activity against wild type Acinetobacter baumannii NCTC 13304 assessed as reduction in bacterial growth incubated for 18 to 20 hrs by CLSI based microdilution method; type: functional; settings: time 18-20 hrs; summary of the method: as §1
Escherichia coli [12] = assay: Antibacterial activity against multidrug resistant wild type Escherichia coli ATCC BAA-2340 assessed as reduction in bacterial growth incubated for 18 to 20 hrs by CLSI based microdilution method; type: functional; settings: time 18-20 hrs; summary of the method: as §1
[13] = molecular target: Voltage-gated inwardly rectifying potassium channel KCNH2 (Homo sapiens, UniProt Q12809); assay: Inhibition of hERG potassium channel assessed as […] at -80 mV holding potential incubated for 120 seconds by whole cell-automated voltage clamp analysis assay; type: toxicity
Sequence of Voltage-gated inwardly rectifying potassium channel KCNH2 (Q12809 whole entry): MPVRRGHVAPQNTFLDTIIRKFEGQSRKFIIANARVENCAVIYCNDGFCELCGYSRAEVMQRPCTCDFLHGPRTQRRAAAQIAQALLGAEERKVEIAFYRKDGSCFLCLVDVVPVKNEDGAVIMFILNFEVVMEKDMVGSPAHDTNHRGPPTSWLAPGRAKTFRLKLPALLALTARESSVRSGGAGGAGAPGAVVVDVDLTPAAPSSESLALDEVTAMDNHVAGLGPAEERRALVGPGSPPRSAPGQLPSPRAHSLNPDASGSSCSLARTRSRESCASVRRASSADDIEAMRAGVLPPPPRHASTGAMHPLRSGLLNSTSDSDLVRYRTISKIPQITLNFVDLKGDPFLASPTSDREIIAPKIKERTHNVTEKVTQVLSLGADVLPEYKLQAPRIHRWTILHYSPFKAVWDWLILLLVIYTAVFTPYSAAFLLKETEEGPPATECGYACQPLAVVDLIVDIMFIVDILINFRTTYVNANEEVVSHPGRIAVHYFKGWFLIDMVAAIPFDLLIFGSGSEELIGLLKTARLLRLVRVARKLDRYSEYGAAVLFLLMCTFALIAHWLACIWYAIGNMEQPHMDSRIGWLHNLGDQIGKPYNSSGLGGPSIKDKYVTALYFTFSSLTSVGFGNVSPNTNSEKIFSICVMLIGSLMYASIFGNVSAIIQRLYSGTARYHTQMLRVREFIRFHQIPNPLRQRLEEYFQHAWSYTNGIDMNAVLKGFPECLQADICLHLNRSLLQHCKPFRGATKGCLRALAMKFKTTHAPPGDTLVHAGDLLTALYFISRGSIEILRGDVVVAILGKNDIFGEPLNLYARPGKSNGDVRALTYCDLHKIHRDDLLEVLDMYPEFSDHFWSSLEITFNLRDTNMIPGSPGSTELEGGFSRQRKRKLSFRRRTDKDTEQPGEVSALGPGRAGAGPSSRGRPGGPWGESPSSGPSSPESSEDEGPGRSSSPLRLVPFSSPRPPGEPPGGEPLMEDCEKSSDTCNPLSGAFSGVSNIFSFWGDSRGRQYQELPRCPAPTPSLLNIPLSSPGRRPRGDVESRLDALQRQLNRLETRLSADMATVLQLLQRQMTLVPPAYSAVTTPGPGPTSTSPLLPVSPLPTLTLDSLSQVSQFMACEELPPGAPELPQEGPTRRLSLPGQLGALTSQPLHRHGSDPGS
Summary of the method: (§3)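 Automated whole-cell patch clamp, holding potential −80 mV. Voltage protocol applied every 20 s. Baseline set with external solution containing 0.1% DMSO and stabilised 3 min. Compound applied until steady state, at least 3 min, then washout. Maximum tested concentration 40 μM, or 3 μM for cisapride as positive control.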

[14] = Metabolic stability in rat liver microsome assessed as intrinsic clearance at 0.1 uM in presence of NADPH incubated upto 60 mins by LC-MS/MS analysis; type: ADME; settings: microsomes, 1 h
Summary of the method: (§4)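 Compound at 0.1 μM final, in 0.01% DMSO with 0.005% BSA. Incubated with rat or human liver microsomes at 0.33 mg/mL in 0.1 M Tris-HCl, pH 7.4, with 5 mM MgCl₂ and 1 mM NADPH, at 37 °C. Samples at 0, 7, 17, 30 and 60 min quenched with cold methanol and analysed by LC-MS/MS. Half-life, Cl_int and MF% derived as previously described.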

[15] = molecular target: hERG (KCNH2) potassium channel (Homo sapiens, UniProt Q12809); assay: Inhibition of hERG potassium channel assessed as maximum inhibition rate at 40 uM at -80 mV holding potential incubated for 120 seconds by whole cell-automated voltage clamp analysis assay relative to control; type: toxicity; settings: time 120 sec; summary of the method: as §3
Sequence of hERG (KCNH2) potassium channel (Q12809 whole entry): as above

[16] = Metabolic stability in human liver microsome assessed as intrinsic clearance at 0.1 uM in presence of NADPH incubated upto 60 mins by LC-MS/MS analysis; type: ADME; settings: microsomes, 1 h; summary of the method: as §4
Pseudomonas aeruginosa [17] = assay: Antibacterial activity against wild type Pseudomonas aeruginosa ATCC 27853 assessed as reduction in bacterial growth incubated for 18 to 20 hrs by CLSI based microdilution method; type: functional; settings: time 18-20 hrs; summary of the method: as §2
[18] = Metabolic stability in rat liver microsome assessed as metabolic bioavailability at 0.1 uM in presence of NADPH incubated upto 60 mins by LC-MS/MS analysis; type: ADME; settings: liver microsomes; summary of the method: as §4
Klebsiella pneumoniae [19] = assay: Antibacterial activity agains wild type Klebsiella pneumoniae ATCC BAA-2470 assessed as reduction in bacterial growth incubated for 18 to 20 hrs by CLSI based microdilution method; type: functional; settings: time 18-20 hrs; summary of the method: as §1
[20] = Metabolic stability in human liver microsome assessed as metabolic bioavailability at 0.1 uM in presence of NADPH incubated upto 60 mins by LC-MS/MS analysis; type: ADME; settings: liver microsomes; summary of the method: as §4
Escherichia coli [21] = assay: Antibacterial activity against multidrug resistant wild type Escherichia coli NCTC 13353 assessed as reduction in bacterial growth incubated for 18 to 20 hrs by CLSI based microdilution method; type: functional; settings: time 18-20 hrs; summary of the method: as §1
[22] = Metabolic stability in rat liver microsome assessed as elimination half life at 0.1 uM in presence of NADPH incubated upto 60 mins by LC-MS/MS analysis; type: ADME; settings: liver microsomes, read-out: beta t1/2; summary of the method: as §4
[23] = Metabolic stability in human liver microsome assessed as elimination half life at 0.1 uM in presence of NADPH incubated upto 60 mins by LC-MS/MS analysis; type: ADME; settings: liver microsomes, read-out: beta t1/2; summary of the method: as §4
Acinetobacter baumannii [24] = assay: Antibacterial activity agains OXA23-producing multidrug resistant Acinetobacter baumannii assessed as reduction in bacterial growth incubated for 18 to 20 hrs by CLSI based microdilution method; type: functional; settings: time 18-20 hrs; summary of the method: as §1
Klebsiella pneumoniae [25] = assay: Antibacterial activity against KPC2-producing multidrug resistant Klebsiella pneumoniae assessed as reduction in bacterial growth incubated for 18 to 20 hrs by CLSI based microdilution method; type: functional; settings: time 18-20 hrs; summary of the method: as §1
[26] = Volume of distribution at the steady state in Sprague-Dawley rat at 4 mg/kg, iv measured upto 24 hrs by LC-MS/MS analysis; type: ADME, organism-based; settings: in vivo, read-out: Vdss
Summary of the method: (§5)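 Male Sprague-Dawley rats, n = 3 per group, single intravenous dose. For 4 mg/kg: 180–280 g rats, vehicle 5% DMSO + 5% EtOH + 40% PEG300 + 50% saline, blood from the retrobulbar vein at 0.05–24 h. For 5 and 20 mg/kg: 180–300 g rats, vehicle 5% DMSO + 5% solutol + 90% saline, sampled at 0.083–24 h. Plasma quantified by LC/MS/MS. Parameters from mean plasma concentration by noncompartmental analysis; values are mean ± standard deviation.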

[27] = Elimination half life in Sprague-Dawley rat at 4 mg/kg, iv measured upto 24 hrs by LC-MS/MS analysis; type: ADME, organism-based; settings: in vivo, read-out: beta t1/2 (converted); summary of the method: as §5
[28] = MRT in Sprague-Dawley rat at 4 mg/kg, iv measured upto 24 hrs by LC-MS/MS analysis; type: ADME, organism-based; settings: in vivo; summary of the method: as §5
[29] = Clearance in Sprague-Dawley rat at 4 mg/kg, iv measured upto 24 hrs by LC-MS/MS analysis; type: ADME, organism-based; settings: in vivo; summary of the method: as §5
[30] = AUC (0 to infinity) in Sprague-Dawley rat at 4 mg/kg, iv measured upto 24 hrs by LC-MS/MS analysis; type: ADME, organism-based; set-up: time < 24 hrs, dose 4 mg/kg, route iv; settings: in vivo; summary of the method: as §5

| Structure (SMILES) | MIC [1] | MIC (Staphylococcus aureus [2]) | MIC (Escherichia coli [3]) | MIC (Pseudomonas aeruginosa [4]) | MIC [5] | MIC (Staphylococcus aureus [6]) | MIC (Escherichia coli [7]) | IC50 [13] | inhibition at 2 min, 40 µM [15] | also measured |
| --- | --- | --- | --- | --- | --- | --- | --- | --- | --- | --- |
| CNc1cc(F)cc2c1[nH]c1nc(Oc3cnc(C)nc3)nc(N3CCC(=C(C)CN)CC3)c12 | 0.03 µg/mL (≈ 0.0649 µM) | 0.125 µg/mL (≈ 0.27 µM) | 2 µg/mL (≈ 4.32 µM) | > 8 µg/mL | < 0.008 µg/mL | 0.125 µg/mL (≈ 0.27 µM) | 0.25 µg/mL (≈ 0.541 µM) |  |  |  |
| CNc1cc(F)cc2c1[nH]c1nc(Oc3cnc(C)nc3)nc(N3CC(=C(CN)C(C)C)C3)c12 | < 0.008 µg/mL | < 0.008 µg/mL | 0.125 µg/mL (≈ 0.27 µM) | 1 µg/mL (≈ 2.16 µM) |  |  | 0.03 µg/mL (≈ 0.0649 µM) | > 40 µM | 26.5% | MIC (Pseudomonas aeruginosa [8]): 4 µg/mL (≈ 8.65 µM); MIC (Klebsiella pneumoniae [9]): 4 µg/mL (≈ 8.65 µM); MIC (Escherichia coli [10]): 1 µg/mL (≈ 2.16 µM); MIC (Acinetobacter baumannii [11]): 0.5 µg/mL (≈ 1.08 µM); MIC (Escherichia coli [12]): 0.5 µg/mL (≈ 1.08 µM); CLH [14]: 118.3 mL/min/g; CLH [16]: 55.2 mL/min/g; MIC (Pseudomonas aeruginosa [17]): 2 µg/mL (≈ 4.32 µM); Fh at 1 h, 0.1 µM [18]: 27.3%; MIC (Klebsiella pneumoniae [19]): 2 µg/mL (≈ 4.32 µM); Fh at 1 h, 0.1 µM [20]: 26.2%; MIC (Escherichia coli [21]): 0.5 µg/mL (≈ 1.08 µM); half-life at 0.1 µM [22]: 0.297 h; half-life at 0.1 µM [23]: 0.633 h; MIC (Acinetobacter baumannii [24]): 0.5 µg/mL (≈ 1.08 µM); MIC (Klebsiella pneumoniae [25]): 2 µg/mL (≈ 4.32 µM) |
| CCC(CO)=C1CN(c2nc(Oc3cnc(C)nc3)nc3[nH]c4c(NC)cc(F)c(F)c4c23)C1 | < 0.03 µg/mL | < 0.03 µg/mL | 0.25 µg/mL (≈ 0.535 µM) | > 8 µg/mL |  |  | 32 µg/mL (≈ 68.5 µM) |  |  | Vd [26]: 68.4 L/kg; half-life [27]: 6.5 h; MRT [28]: 8.3 h; clearance [29]: 141 mL/min/kg; AUC(0-inf) [30]: 517 ng·h/mL |
| CNc1cc(F)cc2c1[nH]c1nc(Oc3cnc(C)nc3)nc(N3CC(=C(F)CN)C3)c12 | 0.125 µg/mL (≈ 0.285 µM) | 0.015 µg/mL (≈ 0.0342 µM) | 0.25 µg/mL (≈ 0.57 µM) | > 16 µg/mL | 0.015 µg/mL (≈ 0.0342 µM) | 0.015 µg/mL (≈ 0.0342 µM) | 0.06 µg/mL (≈ 0.137 µM) | > 40 µM | 3.2% |  |
